Calls of active or inactive are those of the source. The calls are words filed in the database; no cut-off is given here.
Key:
[1] = target: Retinoid isomerohydrolase (Bos taurus, UniProt Q28175); test: (§1) Inhibition of RPE65 in bovine RPE microsomes assessed as reduction in 11-cis-retinol production using all-trans-retinol as substrate pre-incubated with enzyme for 5 mins followed by further incubation with all-trans-retinol for 1 hr by normal phase HPLC analysis; design: species or system Retina, Microsome
Retinoid isomerohydrolase, sequence (Q28175 whole entry): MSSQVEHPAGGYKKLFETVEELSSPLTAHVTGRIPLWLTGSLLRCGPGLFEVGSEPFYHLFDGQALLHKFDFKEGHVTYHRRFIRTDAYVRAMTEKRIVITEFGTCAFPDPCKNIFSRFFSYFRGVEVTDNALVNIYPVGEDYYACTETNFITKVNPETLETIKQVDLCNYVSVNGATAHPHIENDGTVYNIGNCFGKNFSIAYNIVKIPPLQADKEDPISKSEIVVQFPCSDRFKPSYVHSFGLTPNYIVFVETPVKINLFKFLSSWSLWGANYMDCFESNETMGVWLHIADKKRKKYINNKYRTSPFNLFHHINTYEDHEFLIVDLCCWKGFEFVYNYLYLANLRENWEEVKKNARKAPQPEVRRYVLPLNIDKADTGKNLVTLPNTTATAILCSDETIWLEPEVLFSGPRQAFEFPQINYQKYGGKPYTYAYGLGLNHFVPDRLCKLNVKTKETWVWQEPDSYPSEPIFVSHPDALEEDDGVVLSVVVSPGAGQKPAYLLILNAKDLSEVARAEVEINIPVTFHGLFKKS
How it was run: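 All-trans-retinol added to the enzyme mixture and incubated 1 h at 37 °C. Quenched with methanol and extracted into hexane. Inhibition taken from the fall in 11-cis-retinol production.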

ARPE-19 [2] = test: Cytoprotective activity against human ARPE-19 cells assessed as reduction in all-trans-retinal induced cytotoxicity by measuring cell surveillance rate at 90 uM incubated for 6 hrs in presence of all-trans-retinal by CellTiter-Glo luminescent cell viability assay relative to control; assay type: functional
How it was run: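 ARPE-19 (human RPE line) cells given test agent at 18, 45 or 90 μM together with all-trans-retinal 385 μM. Incubated 6 h at 37 °C, then viability read by CellTiter-Glo luminescence. Mean ±SE, n=3, t-test.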

[3] = target: Retinoid isomerohydrolase (Bos taurus) (UniProt Q28175); test: as §1, with “Potency index, ratio of (R)-MB001 EC50 to test compound EC50 for inhibition” for “Inhibition”; conditions: Retina, Microsome, time 65.0 min
Retinoid isomerohydrolase (Bos taurus), sequence (Q28175 2-533 limits assumed): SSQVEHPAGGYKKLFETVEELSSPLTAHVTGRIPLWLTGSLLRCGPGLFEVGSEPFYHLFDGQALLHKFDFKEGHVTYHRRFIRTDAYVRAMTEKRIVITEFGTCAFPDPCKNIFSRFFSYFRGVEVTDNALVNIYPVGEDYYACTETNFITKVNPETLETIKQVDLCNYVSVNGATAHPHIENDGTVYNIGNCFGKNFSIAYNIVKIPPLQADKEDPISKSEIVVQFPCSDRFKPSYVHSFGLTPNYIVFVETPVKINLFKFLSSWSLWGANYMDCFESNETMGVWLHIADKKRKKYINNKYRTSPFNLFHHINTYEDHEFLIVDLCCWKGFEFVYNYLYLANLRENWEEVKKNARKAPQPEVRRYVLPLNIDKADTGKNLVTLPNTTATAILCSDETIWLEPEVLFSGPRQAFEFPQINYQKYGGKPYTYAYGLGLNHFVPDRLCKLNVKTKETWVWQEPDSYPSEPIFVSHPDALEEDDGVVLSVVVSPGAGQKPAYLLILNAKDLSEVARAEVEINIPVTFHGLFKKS

ARPE-19 [4] = test: Cytoprotective activity against human ARPE-19 cells assessed as reduction in all-trans-retinal induced cytotoxicity at 18 to 90 uM incubated for 6 hrs in presence of all-trans-retinal by CellTiter-Glo luminescent cell viability assay; assay type: functional, cell-based; conditions: dose microM 18-90, time 6.0 hrs

Row | Compound | EC50 [1] [nM] | Activity (ARPE-19 [2]) [%] | Ratio EC50 [3] | Activity (ARPE-19 [4])
1 | NCCC(O)c1cccc(OCC(CCCF)CCCF)c1 (racemic) [listing 1 of 2 here] | 166 | – | – | –
2 | NCCC(O)c1cccc(OCC(CCCF)CCCF)c1 (stereo in doubt; 14) [listing 1 of 2 here] | 196 | 100 | – | –
3 | NCCC(O)c1cccc(OCC(CCCF)CCCF)c1 (stereo in doubt; 14) [listing 2 of 2 here] | – | – | 2 | Active
4 | CC1=C(COc2cccc([C@H](O)CCN)c2)C(C)(C)CCC1 | 323 | – | – | Active
5 | NCCC(O)c1cccc(OCC(CCCF)CCCF)c1 (racemic) [listing 2 of 2 here] | – | – | 2 | Active

— ChEMBL document CHEMBL4665714 (Bioorg Med Chem Lett, 2020)
